Assay outcomes as filed in PubChem BioAssay.
Most compounds without a hit are left out; they make up all but 12% or so of the library.
CHOP inhibitor: blocks CHOP induction under ER stress. AID 2732. 3.8% of 220,000 active. CHO-K1 CHOP-promoter luciferase, tunicamycin-induced, 15-18 h. inhibition, % at 10 µM;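 active means compounds that reduced the stress-induced luciferase reporter signal by more than about 70% of percent inhibition, limit read from the data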;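 further: 0% = tunicamycin plus vehicle and 100% = wells without tunicamycin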
b-catenin transl: modulators of beta-catenin nuclear translocation. HeLa beta-catenin nuclear translocation, immunofluorescence imaging. AID 1665. nuclear translocation activity, % at 5 µM. 0.3% of 190,000 active;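 active means nuclear translocation activity above 50% at 5 µM, with a well cell count of 50 or more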;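 further: per-cell ratio of nuclear to cytoplasmic median beta-catenin stain intensity; plate controls were DMSO negative control for no effect and GSK-3 inhibitor IX positive control for full effect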
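System: HeLa cells, endogenous beta-catenin; compound dosing: 5 µM primary single dose, 0.1% DMSO, 0.02–20 µM confirmation series; incubation: 24 h compound exposure at 37°C, 5% CO2; signal: beta-catenin immunofluorescence imaging with DAPI; evaluation: % activation, nuclear-to-cytoplasmic median beta-catenin signal ratio per cell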
L major viab: Leishmania major promastigote growth inhibition | Leishmania major promastigotes, resazurin fluorescence viability | inhibition, % at 10 µM | 9% of 200,000 active; in the data active means inhibition above about 50%;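 further: promastigotes grown with compound for 44 hours at 28 °C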
Dynein transport: dynein cargo transport inhibition; 3617.4 mouse cells, GR-EGFP nuclear translocation imaging; test concentration mostly 20 µM; stimulated with dexamethasone, 1 µM; hits give low values; z-score, hits read low; 0.47% of 220,000 active; AID 1381;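 active means plate z-score of nuclear minus cytoplasmic receptor signal below a set negative limit, without overly bright fluorescence or cell loss, cut at about -3.5 in these data, passing the limit was not always enough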;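 further: z-score of nuclear minus cytoplasmic ring GR-EGFP intensity difference per well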
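Also added – dexamethasone, 1.0 µM final · Buffer or medium – tet-free, stripped-serum medium · Schedule – induction 48 h, compound 1 h, agonist 30 min · Detection – formaldehyde fixation, Hoechst nuclear stain, 10x automated fluorescence imaging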
MT stabilizer: microtubule stabilizers in HeLa cells | 0.83% of 200,000 active | HeLa tubulin immunostaining HCS, 24 h; share of cells brighter than vehicle mean+2SD | AID 2205 | % tubulin-high responders, % at 10 µM;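 active means plate Z-score above 3 for both tubulin-high and condensed-nucleus cell shares, with cell loss under 80%, at 10 µM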;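 further: anti alpha tubulin signal scored within the nucleus-defined area of each cell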
Autophagy mod: modulators of autophagy. MEF GFP-LC3 puncta imaging; test concentration mostly 10 µM. calls only at 10 µM (by protocol). 0.98% of 190,000 active. AID 463193;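 active means percentage of spot-positive cells more than 3 SD above its plate mean, without a fluorescence outlier flag or 80% toxicity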;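 further: spot-positive cell cutoff set from DMSO-treated cells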
* hit, by the source's call; i = inactive; . = not tested or not shown; + = active, no number.

SMILES	CHOP inhibitor	b-catenin transl	L major viab	Dynein transport	MT stabilizer	Autophagy mod
O=C(NC1CCCCCC1)c1ccc[nH]c1=S	-4	.	15	-0.51	2	i
Cc1ccc(NC(=O)CN2C(=O)CNC2=O)cc1	7	0	.	-0.54	.	.
CC(C)(C)C1CCC(OCC(O)CN2CCCC2)CC1 (stereo unspecified)	-7	0	100*	0.27	4	i
O=C(NC(CSCc1ccccc1)C(=O)N/N=C/c1ccc(O)cc1O)c1ccc([N+](=O)[O-])cc1 (stereo unspecified)	69	5	100*	-0.68	2	i
CCOC(=O)c1c(NC(=O)COc2ncnc3ccccc23)sc(C)c1CC	35	0	16	2.3	4	i
COc1ccc(C(=O)NCc2ccc3c(c2)OCO3)cc1S(=O)(=O)NCc1ccc(Cl)cc1	0	0	61*	-0.31	2	i
CC12CCC(C(=O)Nc3ncc([N+](=O)[O-])s3)(OC1=O)C2(C)C (stereo unspecified)	4	.	2	-1.4	3	i
Cc1ccc2nc(NC3=NCN(C4CCCCC4)CN3)nc(C)c2c1	.	4	.	.	.	.
O=C(NC(=S)NCCN1CCOCC1)c1ccc(Cl)cc1Cl	-17	2	95*	1.4	4	i
COC(=O)N/N=C/c1cc(C)n(-c2cccc3ccccc23)c1C	21	-1	67*	0.023	3	i
O=C(NC(NCc1ccccc1)C(Cl)(Cl)Cl)c1cccnc1 (stereo unspecified)	0	.	-1	-0.27	2	i
CC1(c2ccccc2)CC(C)(C)N(C(=O)CSc2nnc(N)s2)c2ccccc21 (stereo unspecified)	54	2	15	-0.21	2	i
Cc1ccc(N/N=C/c2cccnc2)cc1	40	3	76*	-0.94	3	i
CC(=O)NC(CC(=O)NC12CC3CC(CC(C3)C1)C2)c1ccccc1 (stereo unspecified)	47	.	63*	2.3	4	i
COc1ccc(-c2c[n+]3c4n2CCCCC4=C(c2ccccc2)C3)cc1	18	0	100*	-0.22	3	i
CCc1ccccc1Nc1nc(N)nc(CSCC(=O)Nc2ccc(C)c(C)c2)n1	40	.	85*	-0.36	3	i
CCOC(=O)c1nc(-c2ccc(OC)c(OC)c2)no1	9	-4	-6	-0.1	3	i
O=c1[nH]c(CNCc2cccnc2)nc2ccccc12	13	0	-3	-0.8	5	i
CCN(CC)C(=S)SCC(=O)c1ccc(F)cc1	-24	0	78*	-0.27	2	i
CC(=O)Oc1ccc2c(c1)Oc1cc(OC(C)=O)ccc1C21OC(=O)c2ccccc21	4	0	-9	-4.7*	4	i
CCNC(=S)N/N=C(\C)c1ccc(N2CCOCC2)cc1	1	-2	-4	1.1	3	+
Cn1c(=O)[nH]c(=O)c2c1nc(SCCN1CCCCC1)n2CCCc1ccccc1	36	-4	98*	-0.66	1	i
O=C(Nc1nc(-c2ccc(S(=O)(=O)N3CCCC3)cc2)cs1)C1COc2ccccc2O1 (stereo unspecified)	41	.	84*	-1.3	4	i
COc1ccc(-c2c[n+](CC(=O)c3ccccc3)c3n2CCCCC3)cc1	-11	0	.	-0.58	.	.
CCOC(=O)C1C(=O)C=C(c2ccc(C)cc2)CC1c1ccccc1 (stereo unspecified)	15	0	10	0.13	3	i
SMILES	CHOP inhibitor	b-catenin transl	L major viab	Dynein transport	MT stabilizer	Autophagy mod
O=C(/C=C\Nc1ccc2c(c1)OCO2)c1ccccn1	95*	.	-7	-0.56	4	i
Cc1cc([N+](=O)[O-])nn1CCCC(=O)Nc1cc(Oc2ccccc2)cc([N+](=O)[O-])c1	74*	-1	-3	-0.38	4	i
CCN1/C(=C\C=C2\C(=O)N(C)C(=S)N2C)Sc2ccccc21	44	0	-1	0.76	2	i
CN(C)S(=O)(=O)c1ccc(Cl)c(NC(=O)COC(=O)/C=C/c2cnc3ccccc3n2)c1	-9	-1	.	-0.6	.	.
CNC(=S)NNC(=O)COc1cccc(C)c1C	24	-2	-5	.	1	i
O=C(COc1ccccc1Cl)NCc1ccncc1	24	2	-6	-0.9	4	i
CCN(CC)S(=O)(=O)c1ccc(N2CCOCC2)c(NC(=O)C(C)(C)C)c1	10	0	.	-0.41	.	.
